# Data: ChEMBL document CHEMBL1150594, “Suberosols A-D, four new sesquiterpenes with beta-caryophyllene skeletons from a Taiwanese gorgonian coral Subergorgia suberosa” (2002)
# Key:
# Type in all cases: functional
# Details in all cases: read-out: ED50 (the source's name)
# [1] = test system: HT-29; assay: Cytotoxicity against human HT-29 cells by MTT assay
# In short: (§1)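 Growth inhibition of cancer cells read by a modified MTT colorimetric method, following a previously described procedure. P-388 cells were obtained from an academic laboratory; A549 and HT-29 cells came from the American Type Culture Collection.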
# [2] = test system: P388; assay: Cytotoxicity against mouse P388 cells by MTT assay; in short: as §1
# [3] = test system: A549; assay: Cytotoxicity against human A549 cells by MTT assay; in short: as §1
Structure (SMILES),EC50 [1] [µg/mL],EC50 [2] [µg/mL],EC50 [3] [µg/mL]
C=C1CC/C=C(\C)C(=O)C[C@@H]2[C@@H]1CC2(C)C [BUDDLEDIN C],3.6,4.6,3.8
C=C1CC/C=C(/C)C(=O)C[C@@H]2[C@@H]1CC2(C)C [BUDDLEDIN D],6.6,6.3,8.9
C=C1CC[C@H]2O[C@]2(C)[C@@H](O)C[C@@H]2[C@@H]1CC2(C)C [SUBEROSOL A],> 50,3.8,> 50
C=C1CC[C@H]2O[C@]2(C)[C@H](O)C[C@@H]2[C@@H]1CC2(C)C [SUBEROSOL B],> 50,7.4,> 50
C=C1CC/C=C(\C)[C@H](O)C[C@@H]2[C@@H]1CC2(C)C [SUBEROSOL C],2.3,2.1,5.6
C=C1CC/C=C(/C)[C@@H](O)C[C@@H]2[C@@H]1CC2(C)C [SUBEROSOL D],3.8,3.3,4.2
